Screens from PubChem.
The list is not random: actives were taken first. Their share in the collection is about 3%.
AI-2 QS modul: Vibrio harveyi AI-2 quorum sensing modulation; Vibrio harveyi JMH597 AI-2 luminescence/OD600 ratio, 9 h; stronger effect = lower value; strain lacks LuxN and CqsS sensors; 0 = neutral-control median; activity change, % at 7.5 µM; hit rate 0.4% among 300,000; AID 2094; in the data active = activity change below about -75%, passing the limit was not always enough; inconclusive = no clear call, values can overlap the other calls;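 also: luminescence divided by OD600 gain over 9 h not by final OD600 alone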
HIF activator: HIF pathway transcriptional activation; U2OS HRE-luciferase reporter, luminescence; normalized: DMSO 0%, desferrioxamine 100%; hit rate 0.32% among 300,000; AID 1910; activation, % at 7.5 µM (by protocol);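 active = mean activation of at least 10% of the iron chelator positive control signal, with at least half of replicates also reaching 10%; inconclusive = mean and replicate majority disagree about reaching 10%; inactive = mean and most replicates under 10%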
T cruzi repl: blocks replication of Trypanosoma cruzi; hit rate 1.4% among 300,000; inhibition, % (no concentration beside the values); AID 1885; T. cruzi beta-gal in NIH3T3, luminescence, 90 h;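 active = mean inhibition across valid replicates above about 55%, limit read from the data; inconclusive = mean below that limit but half or more replicates reach it; inactive = mean below it, under half of replicates reach it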;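 also: signal also drops with host cell toxicity which is not excluded here; 0% = plate median of DMSO wells and 100% = zero luminescence signal; higher percent means less beta-gal luminescence so fewer parasites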
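Test system: β-gal T. cruzi (Tulahuen C4) inside NIH/3T3 cells / Quantity: 5,000 cells/well / Measured by: luminescence from GalScreen with 0.05% NP40, read after 60 min / Medium: DMEM plus 2% FBS / Measure: parasite load inhibition, % / Reagent: Tulahuen C4 trypomastigotes, 5000/well / Schedule: co-culture of at least 90 h after 3 h attachment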
V-ATPase pH: alters yeast V-ATPase proton transport. response, % at 10 µM. hit rate 0.37% among 350,000. S. cerevisiae, pHLuorin cytosolic pH fluorescence; in the data active = response mostly above about 7.3%, no sharp cut-off; inactive = mostly below about 5.4%; also: actives read high
NRP1-CendR mod: alters CendR peptide binding to human NRP-1; O14786; FAM-RPARPAR peptide binding to NRP-1, fluorescence polarization; hit rate 0.85% among 360,000; inhibition, % at 25 µM;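 active = inhibition or corrected inhibition above about 18%, plus a signal ratio from 0.5 to 1.5, limit read from the data, passing the limit was not always enough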
Target sequence (O14786 whole entry, looked up): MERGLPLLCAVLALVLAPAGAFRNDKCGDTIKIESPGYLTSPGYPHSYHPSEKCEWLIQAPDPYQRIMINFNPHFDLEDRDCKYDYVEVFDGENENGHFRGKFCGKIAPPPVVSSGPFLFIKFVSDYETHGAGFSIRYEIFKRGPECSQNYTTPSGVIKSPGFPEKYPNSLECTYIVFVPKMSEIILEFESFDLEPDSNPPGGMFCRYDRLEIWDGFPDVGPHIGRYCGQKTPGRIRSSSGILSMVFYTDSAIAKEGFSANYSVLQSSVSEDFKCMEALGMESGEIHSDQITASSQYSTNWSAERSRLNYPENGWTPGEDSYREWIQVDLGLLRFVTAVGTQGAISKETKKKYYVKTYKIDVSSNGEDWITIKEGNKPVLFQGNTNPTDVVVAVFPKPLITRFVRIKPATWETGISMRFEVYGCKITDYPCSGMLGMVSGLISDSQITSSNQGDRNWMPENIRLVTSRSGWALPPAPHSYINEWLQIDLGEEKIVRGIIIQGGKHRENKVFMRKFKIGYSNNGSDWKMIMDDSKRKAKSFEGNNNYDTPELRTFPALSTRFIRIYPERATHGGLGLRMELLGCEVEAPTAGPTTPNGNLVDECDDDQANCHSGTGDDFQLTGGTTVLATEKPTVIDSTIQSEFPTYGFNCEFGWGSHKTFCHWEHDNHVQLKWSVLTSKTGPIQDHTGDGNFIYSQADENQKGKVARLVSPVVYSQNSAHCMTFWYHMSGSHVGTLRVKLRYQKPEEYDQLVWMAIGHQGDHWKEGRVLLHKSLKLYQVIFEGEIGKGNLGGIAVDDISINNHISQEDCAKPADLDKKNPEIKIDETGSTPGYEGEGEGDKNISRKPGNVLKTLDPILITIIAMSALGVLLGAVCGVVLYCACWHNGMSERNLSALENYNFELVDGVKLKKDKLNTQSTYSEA
Yeast superoxide: yeast age-related superoxide inhibition as caloric restriction mimetic; S. cerevisiae aged cells, superoxide DHE fluorescence; stronger effect = lower value; superoxide response (% of plate mean), % at 10 µM; hit rate 0.18% among 330,000;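 active = superoxide response under a set limit, about three screen SD below normal, cut at about 65% in these data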;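 also: yeast aged for seven days with compound at 30 °C before DHE staining; 100% = average MFI of all compound-treated wells on the plate with controls excluded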
V-ATPase pH SP: regulators of yeast V-ATPase proton transport. shares compounds with V-ATPase pH. S. cerevisiae pHLuorin cytosolic pH. response, % at 10 µM. hit rate 2% among 980; in the data active = response above about 24%;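 also: plate controls were vehicle wells for no effect and positive control wells for full effect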
* hit, by the source's call; ? = inconclusive; . = no result given.

SMILES	AI-2 QS modul	HIF activator	T cruzi repl	V-ATPase pH	NRP1-CendR mod	Yeast superoxide	V-ATPase pH SP
COc1ccc(N(CC(=O)N2CCN(c3ccc(Cl)cc3)CC2)S(=O)(=O)c2c(C)n[nH]c2C)cc1	6.0	0.0	27.5	7.4*	-4.1	99.3	-1.4
O=C(NCc1ccco1)c1cc2n(n1)C(C(F)(F)F)CC(c1ccc(Br)cc1)N2 (centres undefined)	-1.1	0.4	2.3	2.2	4.1	89.5	.
COC(=O)c1c(N2C(=O)[C@H]3[C@@H](C2=O)[C@]2(C(=O)Nc4c(C)cccc42)N2CCC[C@@H]32)sc(C)c1C	26.6	-2.3	-5.0	-2.7	-42.5	99.8	.
COCCn1c(SCC(=O)OC(C)C)nnc1-c1ccccc1	9.7	.	.	9.9*	2.4	105.0	0.1
N#Cc1c(N)nc2c(c1-c1ccncc1)CCCCC2	22.9	0.0	-21.7	-7.6	17.9	97.2	.
CCOCc1nnc(NC(=O)c2c(-c3ccccc3)noc2C)s1	5.0	0.6	-8.6	2.1	7.0	.	.
Cc1c(C)c2cc(Cl)c(OCC(=O)NCCCN3CCCC3=O)cc2oc1=O	.	.	.	11.4*	-21.6	.	1.8
CC(NC(=O)/C(C#N)=C/c1ccco1)c1ccccc1 (centres undefined)	20.3	0.2	-3.4	-2.0	9.1	104.8	.
CCOc1ccc(NC(=O)CCNS(=O)(=O)c2cccc3nsnc23)cc1	25.2	-0.3	2.1	2.7	11.1	102.2	.
O=C(c1ccc(Cl)cc1)[C@@H]1[C@@H]2C(=O)N(c3ccccc3)C(=O)[C@@H]2C2c3ccccc3C=NN21 (some centres undefined)	18.4	-0.2	-4.9	10.3*	5.0	83.2	-1.9
N=c1n(CCN2CCCCC2)c2ccccc2n1CC(O)c1cccc(Br)c1 (centres undefined)	15.2	0.2	34.9	4.4	23.2	102.9	.
Cc1cccc(NC(=O)C2CC2c2ccccc2)c1C (centres undefined)	15.1	-1.0	-12.2	1.5	-12.6	97.8	.
COCC(=O)OCc1cc2cccc(C)c2[nH]c1=O	24.6	-0.1	-21.1	-0.8	-5.1	111.0	.
O=C(/C=C/c1cccc([N+](=O)[O-])c1)OCC(=O)N1CCN(C(=O)c2ccco2)CC1	.	.	.	12.4*	-3.1	95.7	2.6
COc1cccc(Nc2nc(C(N)CCc3ccccc3)cs2)n1 (centres undefined)	.	.	.	.	-8.3	.	.
O=C(COC(=O)c1cnc(Cl)c(Cl)c1)NCCC1=CCCCC1	30.7	-1.5	-15.7	65.3*	-4.8	106.1	5.2
Cc1ccc2oc(C(=O)N(C)Cc3ccc(C)o3)c(C)c2c1	13.2	1.7	-9.4	12.1*	-7.1	119.8	68.5*
CC(=O)c1cccc(S(=O)(=O)N2CCN(c3ccccc3F)CC2)c1	0.8	0.1	9.8	11.9*	5.6	106.7	-1.5
COc1ccc(C(=O)N2CCN(C(=O)Cc3ccccc3)CC2)cc1	7.4	0.1	-7.3	-0.9	-2.1	102.4	.
C/C(CC(=O)Nc1ccccn1)=N\NC(=O)c1cnccn1	2.4	0.7	-8.5	15.8*	-1.6	89.0	3.9
CC1CN(c2cc(=O)n(-c3ccc(Cl)cc3)c(=O)[nH]2)CC(C)O1 (centres undefined)	.	.	.	1.2	-0.2	.	.
S=C(NC1CCCCC1)N1CCn2cccc2C1c1ccncc1 (centres undefined)	-0.5	0.2	-9.3	7.1	-1.2	122.1	.
CC(CN1CCCCC1)OC(=O)CCc1ccccc1 (centres undefined)	4.8	-0.4	5.7	9.8*	-0.6	96.1	5.6
Cc1ccc(NC(=O)CCC(=O)NNC(=O)c2ccccc2Cl)c(C)c1	7.4	0.1	-4.6	12.7*	2.9	97.7	-2.2
CCOC(=O)c1[nH]c(=O)c2ccccc2c1O	21.1	-0.5	-13.4	-5.9	-3.7	130.6	2.1
SMILES	AI-2 QS modul	HIF activator	T cruzi repl	V-ATPase pH	NRP1-CendR mod	Yeast superoxide	V-ATPase pH SP
O=C(COC(=O)/C=C/c1ccccc1Cl)NC(=O)Cc1ccccc1	24.2	0.6	-12.4	9.9*	-2.0	96.6	1.6
CCCn1c(=S)[nH]c2cc(C(=O)N3CCN(C)CC3)ccc2c1=O	.	.	.	1.4	-2.5	.	.
O=C(Nc1ccc2[nH]c(=O)[nH]c2c1)c1cccc([N+](=O)[O-])c1	20.5	-1.6	6.4	8.9*	5.8	102.2	-1.3
Cn1c(=O)c(-c2cc(Br)ccc2N)nc2ccccc21	22.6	3.2	-19.1	-0.7	-3.1	109.2	4.8
COc1ccc(C(=O)Oc2c(C)occc2=O)cc1OC	1.1	-0.5	.	21.0*	-2.1	96.3	0.6
CC(NC(=O)CN1C(=O)NC2(CCCCC2C)C1=O)c1ccccc1 (centres undefined)	.	.	.	2.4	-2.4	90.4	.
COc1ccc(C)cc1S(=O)(=O)NCC(c1ccc2c(c1)OCO2)N1CCOCC1 (centres undefined)	-3.8	-0.5	0.6	10.7*	2.9	105.4	-3.5
COc1ccccc1OCC(=O)Nc1nc(-c2ccc(S(=O)(=O)N3CCOCC3)cc2)cs1	13.1	-0.3	23.2	9.5	-8.1	123.5	.
Clc1cccc(CSC2=NCCCN2)c1	11.1	-0.2	-4.4	-1.7	.	97.1	2.7
COC(=O)CC1C(=O)NCCN1C(=S)NC(=O)C(c1ccccc1)c1ccccc1 (centres undefined)	7.6	-0.1	1.0	-1.2	6.5	106.8	.
CC1=CC(C)C2C(=O)N(CCC[N+](C)(C)C)C(=O)C2C1 (centres undefined)	13.1	-0.3	-3.0	-5.0	-12.4	96.6	.
Cc1c(NC(=O)COC(=O)C2(c3ccccc3F)CCCC2)c(=O)n(-c2ccccc2)n1C	14.0	-0.2	-4.0	10.6*	-6.2	81.5	-1.6
Cc1cc(=O)n(-c2ccc(Cl)cc2)c(=O)[nH]1	26.4	0.7	-4.1	3.8	-2.6	88.9	-1.1
Cc1ccsc1CN1CC(=O)N(c2c(C)cccc2C)C1=S	10.7	-0.4	15.4	7.4*	1.2	112.2	0.4
CCOC(=O)Cn1c(=O)cnc2ccccc21	23.0	-2.6	0.6	2.6	-3.1	87.0	-3.9
O=C(O)C1CC=CCC1C(=O)NNc1c(Cl)cc(Cl)cc1Cl (centres undefined)	-2.2	-0.2	-17.2	11.6*	-4.6	102.7	0.9
O=C1CC(=O)C(n2cncn2)C(c2ccc(Cl)cc2)C1 (centres undefined)	1.7	-0.8	?	7.5*	4.4	102.2	1.7
O=C(Nc1ccc(F)cc1)Nc1cc(S(=O)(=O)N2CCOCC2)ccc1N1CCCC1	2.4	-0.7	3.3	8.6*	1.0	96.1	-3.2
Cc1cc(C(=O)COC(=O)C2=COCCO2)c(C)n1-c1ccc2c(c1)OCO2	14.6	3.8	-13.1	-0.7	4.9	102.1	.
CN(C(=O)COc1ccccc1C(=O)NCCOc1ccccc1)c1ccccc1	14.5	-1.3	-33.0	-3.6	9.0	92.6	.
